Platelet DG rel – platelet dense granule release activity; inhibition, %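 (compounds screened at 7.5 µM in platelet-rich plasma)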; human platelet-rich plasma, SFLLRN dense granule ATP release, luminescence; hit rate 0.22% among 300,000; AID 1663;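 active means mean replicate score, as percent of positive control, at or above 50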
FXIIa inh – blocks human coagulation factor XIIa protease activity | P00748 | purified FXIIa, Boc-QGR-AMC fluorogenic substrate, 2 h | inhibition, % at 5 µM | hit rate 0.3% among 220,000 | AID 800; in the data active means inhibition above about 40%;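 further: 0% = enzyme with no compound and 100% = blank without enzyme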
Wee1 degr inh – blocks degradation of human Wee1 kinase | P30291 | HeLa Luc-Wee1K328M stability, luciferase luminescence; 100% = proteasome inhibitor MG132 effect | reporter increase, % at 5 µM | hit rate 1.2% among 220,000;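 active means activation above the mean of all tested compounds plus 3 SD, set per screening run, cut at about 8.8% in these data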;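 further: cells exposed to compound for 20 h before luminescence read; 0% = DMSO alone and 100% = MG132 at 30 µM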
FXIa inh 1536 – inhibitors of human coagulation factor XIa. purified FXIa, Boc-Glu-Ala-Arg-AMC fluorogenic substrate. AID 798. hit rate 0.14% among 220,000. P03951. inhibition, % at 5 µM;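 active means inhibition of at least 40%; inactive means inhibition below 40%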;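 further: fluorescence of freed AMC excited at 355 nm; 0% = enzyme without compound and 100% = no enzyme blank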
hK5 inh – inhibitors of human kallikrein 5; Q9Y337; recombinant hK5, fluorogenic AMC substrate cleavage; inhibition, % at 5 µM; hit rate 0.59% among 210,000;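 active means inhibition of 40% or more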;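 further: 0% = enzyme controls without compound and 100% = no-enzyme blanks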
Target sequence (Q9Y337 67-293 limits assumed): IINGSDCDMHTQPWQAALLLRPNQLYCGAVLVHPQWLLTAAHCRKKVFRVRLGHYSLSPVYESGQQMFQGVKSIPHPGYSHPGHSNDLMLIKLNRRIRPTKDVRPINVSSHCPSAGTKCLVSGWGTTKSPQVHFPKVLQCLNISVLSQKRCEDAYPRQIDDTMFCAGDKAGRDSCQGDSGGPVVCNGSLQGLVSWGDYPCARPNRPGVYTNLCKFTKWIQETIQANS
Thrombin inh – blocks human thrombin protease activity; hit rate 0.26% among 220,000; alpha-thrombin, Boc-VPR-AMC fluorogenic substrate cleavage; AID 1046; P00734; inhibition, % at 5 µM;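 active means inhibition at or above 40%; inactive means inhibition below 40%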;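 further: 0% = enzyme with no compound and 100% = wells without enzyme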
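signal = AMC fluorescence, 355/460 nm | material = human alpha-thrombin enzyme | control set = enzyme without compound as high, wells lacking enzyme as low | times = reaction at room temperature | read-out basis = percent inhibition scaled between no-compound controls and no-enzyme blanks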
Active calls of the source: *. Most compounds without a hit are left out; they make up all but 1.8% or so of the library.

Results for COc1ccc(NC(=O)c2cc([N+](=O)[O-])ccc2N2CCNCC2)cc1 ?
Platelet DG rel: 0; FXIIa inh: 29; Wee1 degr inh: -1; FXIa inh 1536: 23; hK5 inh: 51*; Thrombin inh: 5

Results for CCNC(=O)C1OC(n2cnc3c(N)ncnc32)C(O)C1O (stereo not drawn) ?
Platelet DG rel: 95*; Wee1 degr inh: 2

What do the screens show for `CCN(CC)c1ccc(N=Cc2c(O)n(-c3ccc(Cl)cc3)c(=O)[nH]c2=O)cc1`?
Platelet DG rel: -2; FXIIa inh: 18; Wee1 degr inh: -2; FXIa inh 1536: 6; hK5 inh: 3; Thrombin inh: -1

How did Cc1ccccc1-n1c(/C=C/c2ccccn2)nc2ccccc2c1=O do in these assays?
Platelet DG rel: 4; FXIIa inh: 16; Wee1 degr inh: 1; FXIa inh 1536: 3; hK5 inh: 6; Thrombin inh: 5

Results for CC(=O)c1c(C)n(CCCOC(C)C)c2ccc(O)cc12 ?
Platelet DG rel: -1; FXIIa inh: -9; Wee1 degr inh: -1; FXIa inh 1536: 3; hK5 inh: 43*; Thrombin inh: 37

How did CCC(=NCC1CCCO1)c1c(O)n(-c2ccccc2)c(=O)[nH]c1=O (stereo not drawn) do in these assays?
Platelet DG rel: 16; FXIIa inh: 18; Wee1 degr inh: 2; FXIa inh 1536: 18; hK5 inh: 61*; Thrombin inh: 15

Results for COc1ccccc1N1CCN(Cc2ccc(SC)cc2)CC1 ?
Platelet DG rel: 2

What do the screens show for `CN1CCN(Cc2nc3ccccc3n2C)CC1`?
Platelet DG rel: 4; FXIIa inh: -1; Wee1 degr inh: -1; FXIa inh 1536: -1; hK5 inh: -16; Thrombin inh: 3

Results for O=c1[nH]c(=O)n(Cc2ccco2)c(O)c1C=NCc1ccco1 ?
Platelet DG rel: 9; FXIIa inh: 1; Wee1 degr inh: -2; FXIa inh 1536: 16; hK5 inh: 44*; Thrombin inh: 14

What do the screens show for `CC/C(=N\NC(=O)c1ccccc1)c1c(O)n(Cc2ccccc2)c(=O)[nH]c1=O`?
Platelet DG rel: -2; FXIIa inh: 3; Wee1 degr inh: 10*; FXIa inh 1536: 1; hK5 inh: -3; Thrombin inh: -7

How did CCOc1ccc(N2C(=O)NC(=O)/C(=C/c3cnc(SC)nc3)C2=O)cc1 do in these assays?
Platelet DG rel: -2; FXIIa inh: 8; Wee1 degr inh: 10*; FXIa inh 1536: 9; hK5 inh: -1; Thrombin inh: -1

Results for CCc1ccccc1N1C(=O)CC(=O)NC1=O ?
Platelet DG rel: 2; FXIIa inh: 29; Wee1 degr inh: 2; FXIa inh 1536: 42*; hK5 inh: 34; Thrombin inh: 46*

Results for COc1ccc(CNCCc2c(C)[nH]c3ccc(OC(F)(F)F)cc23)c(OC)c1 ?
Platelet DG rel: -1

How did CN1C2CCC1/C(=C/c1ccccn1)C(=O)/C2=C\c1ccccn1 do in these assays?
FXIIa inh: 19; Wee1 degr inh: 21*; FXIa inh 1536: 6; hK5 inh: -10; Thrombin inh: -2

Results for NNC(=O)CN1C(=O)CN=C(c2ccccc2)c2cc(Br)ccc21 ?
Platelet DG rel: -21; FXIIa inh: 44*; Wee1 degr inh: -3; FXIa inh 1536: 19; hK5 inh: 27; Thrombin inh: 33

Results for CC12CN3CC(C)(CN(C1)C3c1cccnc1)C2=O (stereo not drawn) ?
Platelet DG rel: -8; FXIIa inh: 18; Wee1 degr inh: 5; FXIa inh 1536: 6; hK5 inh: 3; Thrombin inh: 0

Results for Cc1c(C(=O)O)cc(-c2ccccc2)n1Cc1ccccc1 ?
Platelet DG rel: -6

How did CC1=NCCc2c1[nH]c1ccccc21 do in these assays?
Platelet DG rel: 2; FXIIa inh: 4; Wee1 degr inh: -1; FXIa inh 1536: -2; hK5 inh: 0; Thrombin inh: -8

What do the screens show for `O=C(COc1ccccc1)N1CCN(C/C=C/c2ccccc2)CC1`?
Platelet DG rel: 4; FXIIa inh: 4; Wee1 degr inh: 1; FXIa inh 1536: -9; hK5 inh: 6; Thrombin inh: -5

How did CCNC(=S)NCCC1=c2ccccc2=N/C1=C\c1c(O)n(C)c(=O)n(C)c1=O do in these assays?
Platelet DG rel: -5; FXIIa inh: 7; Wee1 degr inh: 1; FXIa inh 1536: 12; hK5 inh: 1; Thrombin inh: 2

What do the screens show for `Cc1ccc(-n2c(-c3cccs3)nc3ccccc3c2=O)cc1`?
Platelet DG rel: -1; FXIIa inh: 4; Wee1 degr inh: -3; FXIa inh 1536: 5; hK5 inh: 6; Thrombin inh: 2

How did CN(C)C1(CNC(=O)c2ccc(Cl)c(S(=O)(=O)NCc3ccco3)c2)CCCCC1 do in these assays?
Platelet DG rel: 0; FXIIa inh: 12; Wee1 degr inh: 15*; FXIa inh 1536: 4; hK5 inh: -1; Thrombin inh: 7

Results for O=P(C(=Nc1ccc(Cl)cc1)N1CCOCC1)(N1CCOCC1)N1CCOCC1 ?
FXIIa inh: 20; Wee1 degr inh: -1; FXIa inh 1536: 15; hK5 inh: 42*; Thrombin inh: 28

How did O=c1[nH]c(=S)n(Cc2ccc(F)cc2)c(O)c1/C=N/N1CCCCCC1 do in these assays?
Platelet DG rel: 8; FXIIa inh: 3; Wee1 degr inh: 0; FXIa inh 1536: -2; hK5 inh: -6; Thrombin inh: 6

How did CC[C@@H]1C=CC=CC[C@H](C)[C@@H](O)[C@@H](C)C(=O)[C@H](C)[C@@H](O)[C@H](C)C(=O)[C@H](C)[C@@H](O)[C@H](C)C=CC(=O)O[C@H]2[C@@H](C)[C@@H](CC1)O[C@@]1(CC[C@@H](C)[C@@H](C[C@H](C)O)O1)[C@@H]2C do in these assays?
Platelet DG rel: -2

What do the screens show for `NCCCCCC(=O)OC1N=C(c2ccccc2Cl)c2cc(Br)ccc2NC1=O` (stereo not drawn)?
Platelet DG rel: 0; FXIIa inh: -1; Wee1 degr inh: 1; FXIa inh 1536: -8; hK5 inh: -16; Thrombin inh: -1

Results for O=C1CN=C(c2ccccc2)c2cc(Br)ccc2N1Cc1cc(=O)n2ccccc2n1 ?
Platelet DG rel: -1; FXIIa inh: 10; Wee1 degr inh: -1; FXIa inh 1536: 8; hK5 inh: -20; Thrombin inh: 1

What do the screens show for `CC12CN3CC(C)(CN(C1)C3c1ccco1)C2=O` (stereo not drawn)?
Platelet DG rel: -4; FXIIa inh: 27; Wee1 degr inh: 9.3*; FXIa inh 1536: 7; hK5 inh: 29; Thrombin inh: 30

What do the screens show for `N=c1n(CCO)c2ccccc2n1Cc1ccccc1`?
Platelet DG rel: -34; FXIIa inh: 17; Wee1 degr inh: 1; FXIa inh 1536: 14; hK5 inh: 30; Thrombin inh: 67*

What do the screens show for `C=COCCn1c(C)c(C(C)=O)c2cc(O)ccc21`?
Platelet DG rel: -3; FXIIa inh: 7; Wee1 degr inh: -2; FXIa inh 1536: -4; hK5 inh: -1; Thrombin inh: -11

Screening results: PubChem, several laboratories
